Test results: ChEMBL document CHEMBL1268842, “Discovery of N-benzyl-2-[(4S)-4-(1H-indol-3-ylmethyl)-5-oxo-1-phenyl-4,5-dihydro-6H-[1,2,4]triazolo[4,3-a][1,5]benzodiazepin-6-yl]-N-isopropylacetamide, an orally active, gut-selective CCK1 receptor agonist for the potential treatment of obesity” (Bioorg Med Chem Lett, 2010)
Values after ≈ are worked out from the molar mass of the structure shown. Active and inactive are the calls of the source. The calls are words filed in the database; no cut-off is given here.

Legend:
[1] = Lipophilicity, log D of the compound at pH 7.4; type: physicochemical; settings: buffer
[2] = target: T1, Cholecystokinin receptor type A (Homo sapiens, UniProt P32238); experiment: Displacement of [125I]CCK8 from human CCK1 receptor expressed in CHO cells; type: cell-based
T1 sequence (P32238 whole entry): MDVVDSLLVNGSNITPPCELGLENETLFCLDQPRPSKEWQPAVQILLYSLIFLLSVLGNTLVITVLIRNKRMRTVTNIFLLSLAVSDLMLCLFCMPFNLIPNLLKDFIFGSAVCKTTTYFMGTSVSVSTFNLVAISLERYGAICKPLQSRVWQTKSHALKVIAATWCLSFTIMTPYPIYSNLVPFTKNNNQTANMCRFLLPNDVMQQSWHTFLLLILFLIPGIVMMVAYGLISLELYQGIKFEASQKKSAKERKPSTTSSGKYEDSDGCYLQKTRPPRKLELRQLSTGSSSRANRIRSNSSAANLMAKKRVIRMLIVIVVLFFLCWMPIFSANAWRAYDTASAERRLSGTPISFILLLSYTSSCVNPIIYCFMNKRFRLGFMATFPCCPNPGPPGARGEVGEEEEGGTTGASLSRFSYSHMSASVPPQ
Outline: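 Binding IC50 at the human CCK1 receptor. Values are mean ± standard error of at least three independent experiments.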

[3] = target: T1, Cholecystokinin receptor type A; experiment: Agonist activity at human CCK1 receptor expressed in CHO cells assessed as induction of calcium release by FLIPR assay; type: functional, cell-based
Outline: (§1)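 Calcium release was measured by FLIPR at the human CCK1 receptor. EC50 and efficacy were expressed as % agonism versus CCK-8. Values are mean ± standard error of at least three independent experiments.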

[4] = target: T2, Cholecystokinin receptor type A (Homo sapiens) (UniProt P32238); experiment: Agonist activity at human CCK1 receptor expressed in CHO cells assessed as induction of calcium release by FLIPR assay relative to CCK8; type: functional, cell-based; outline: as §1
T2 sequence (whole entry): T1 sequence (P32238 whole entry)

[5] = Intrinsic clearance in human liver microsomes; type: ADME, Microsome
[6] = Kinetic solubility of the compound at pH 6.5; type: physicochemical; settings: buffer
[7] = target: T3, Cholecystokinin receptor type A (Rattus norvegicus, UniProt P30551); experiment: Displacement of [125I]CCK8 from rat CCK1 receptor expressed in CHO cells; type: cell-based
T3 sequence (P30551 whole entry): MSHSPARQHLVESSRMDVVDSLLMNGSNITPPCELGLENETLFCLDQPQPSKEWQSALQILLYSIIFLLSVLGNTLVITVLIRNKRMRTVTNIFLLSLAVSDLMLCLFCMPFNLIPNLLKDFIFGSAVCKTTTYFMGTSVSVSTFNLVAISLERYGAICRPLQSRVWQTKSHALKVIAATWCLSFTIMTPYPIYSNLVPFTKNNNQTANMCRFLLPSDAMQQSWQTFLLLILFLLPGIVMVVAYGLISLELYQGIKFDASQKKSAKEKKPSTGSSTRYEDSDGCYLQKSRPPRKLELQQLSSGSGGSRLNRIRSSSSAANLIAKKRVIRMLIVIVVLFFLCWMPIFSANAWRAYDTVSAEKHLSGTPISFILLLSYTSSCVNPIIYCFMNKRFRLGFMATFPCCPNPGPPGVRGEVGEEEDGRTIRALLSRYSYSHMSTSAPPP
Outline: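 Binding IC50 at the rat CCK1 receptor. Values are mean ± standard error of at least two independent experiments.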

[8] = target: T3, Cholecystokinin receptor type A; experiment: Agonist activity at rat CCK1 receptor expressed in CHO cells assessed as induction of calcium release by FLIPR assay; type: functional, cell-based
Outline: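 Calcium release was measured by FLIPR at the rat CCK1 receptor to give EC50. Values are mean ± standard error of at least two independent experiments.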

[9] = target: T4, Gastrin/cholecystokinin type B receptor (Homo sapiens) (UniProt P32239); experiment: Agonist activity at CCK2 receptor assessed as calcium mobilization by FLIPR assay; type: functional
T4 sequence (whole entry): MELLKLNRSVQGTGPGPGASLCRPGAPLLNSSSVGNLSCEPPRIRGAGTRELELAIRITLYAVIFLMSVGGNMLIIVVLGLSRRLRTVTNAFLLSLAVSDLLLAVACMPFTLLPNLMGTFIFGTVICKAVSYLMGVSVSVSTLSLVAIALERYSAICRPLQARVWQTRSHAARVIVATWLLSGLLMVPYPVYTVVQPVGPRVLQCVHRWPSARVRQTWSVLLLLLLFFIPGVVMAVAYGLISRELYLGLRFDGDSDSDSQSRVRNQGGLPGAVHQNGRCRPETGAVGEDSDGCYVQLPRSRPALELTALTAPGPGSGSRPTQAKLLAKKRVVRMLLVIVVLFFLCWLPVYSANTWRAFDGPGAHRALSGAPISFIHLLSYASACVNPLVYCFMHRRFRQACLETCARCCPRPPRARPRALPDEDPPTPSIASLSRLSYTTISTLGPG

[10] = target: T4, Gastrin/cholecystokinin type B receptor (Homo sapiens); experiment: Agonist activity at CCK2 receptor by [35S]GTPgammaS binding assay; type: functional
Mus musculus [11] = experiment: Induction of emptying of gallbladder in C57BL/6J mouse at 6 mg/kg, po measured at 1 hr; type: functional
Outline: (§2)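 Mouse gallbladder emptying model. Compounds were given orally, as amorphous material unless noted or as an SDD formulation where stated. Gallbladder emptying (%) was read at 1 h after 6 mg/kg. Gallbladder refilling was assessed at 24 h.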

Rattus norvegicus [12] = experiment: Antiobesity activity in Sprague-Dawley rat assessed as reduction in spontaneous food intake at 6 mg/kg, po measured at 4 hrs; type: functional
Outline: (§3)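 Rats were dosed orally at 6 mg/kg, as amorphous material unless stated or as a solid spray-dried dispersion (SDD). Spontaneous food intake was measured against vehicle at 4 h post-dose, and at 12 h where stated. Significance was P <0.05 versus vehicle unless noted.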

Mus musculus [13] = experiment: Induction of emptying of gallbladder in C57BL/6J mouse at 6 mg/kg, po administered via SDD formulation measured at 1 hr; type: functional; outline: as §2
Rattus norvegicus [14] = experiment: Antiobesity activity in Sprague-Dawley rat assessed as reduction in spontaneous food intake at 6 mg/kg, po administered via SDD formulation measured at 4 hrs; type: functional; outline: as §3
Rattus norvegicus [15] = experiment: Antiobesity activity in Sprague-Dawley rat assessed as reduction in spontaneous food intake at 6 mg/kg, po measured at 4 hrs relative to vehicle; type: functional; parameters: scale not given: the % may be the effect or the level left; outline: as §3
Rattus norvegicus [16] = experiment: Antiobesity activity in Sprague-Dawley rat assessed as reduction in spontaneous food intake at 6 mg/kg, po measured at 4 hrs in presence of 20 mg/kg CCK1R antagonist lorglumide relative to vehicle; type: functional
Rattus norvegicus [17] = experiment: fCmax in Sprague-Dawley rat at 6 mg/kg, po by HPLC/MS/MS analysis; type: ADME, organism-based; parameters: dose 6 mg/kg, route oral; settings: in vivo
Outline: (§4)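 Male Sprague-Dawley rats, n of 3, given a single 3.0 mg/kg iv dose or 6.0 mg/kg po dose. Plasma exposure was followed over time. Values are mean with standard deviation.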

[18] = Plasma clearance in Sprague-Dawley rat at 3 mg/kg, iv by HPLC/MS/MS analysis; type: ADME, organism-based; parameters: dose 3 mg/kg, route intravenous; outline: as §4
[19] = Volume of distribution at steady state in Sprague-Dawley rat at 3 mg/kg, iv by HPLC/MS/MS analysis; type: ADME, organism-based; parameters: dose 3 mg/kg, route intravenous; settings: in vivo, read-out: Vdss; outline: as §4
[20] = AUC (0 to tlast) in Sprague-Dawley rat at 3 mg/kg, iv by HPLC/MS/MS analysis; type: ADME, organism-based; parameters: dose 3 mg/kg, route intravenous; settings: plasma; outline: as §4
[21] = AUC (0 to tlast) in Sprague-Dawley rat at 6 mg/kg, po by HPLC/MS/MS analysis; type: ADME, organism-based; parameters: dose 6 mg/kg, route oral; settings: plasma; outline: as §4
Rattus norvegicus [22] = experiment: Biliary clearance in Sprague-Dawley rat at 3 mg/kg, iv by HPLC/MS/MS analysis; type: ADME, organism-based; parameters: dose 3 mg/kg, route intravenous; settings: in vivo
[23] = Half life in Sprague-Dawley rat at 3 mg/kg, iv by HPLC/MS/MS analysis; type: ADME, organism-based; parameters: dose 3 mg/kg, route intravenous; settings: in vivo; outline: as §4
[24] = Oral bioavailability in Sprague-Dawley rat at 6 mg/kg by HPLC/MS/MS analysis; type: ADME, organism-based; settings: in vivo; outline: as §4
Rattus norvegicus [25] = experiment: Tmax in Sprague-Dawley rat at 6 mg/kg, po by HPLC/MS/MS analysis; type: ADME, organism-based; parameters: dose 6 mg/kg, route oral; settings: in vivo; outline: as §4
[26] = Cmax in Sprague-Dawley rat at 6 mg/kg, po by HPLC/MS/MS analysis; type: ADME, organism-based; parameters: dose 6 mg/kg, route oral; settings: in vivo; outline: as §4
Rattus norvegicus [27] = species on record: Rattus norvegicus; settings: Sprague-Dawley, 6 mg/kg
[28] = Blood clearance predicted from rat liver microsomes; settings: whole blood
Mus musculus [29] = experiment: Induction of emptying of gallbladder in C57BL/6J mouse at 6 mg/kg, po measured at 24 hrs; type: functional
Outline: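 Mice dosed orally; compound given as amorphous solid unless noted, with one analog in spray-dried dispersion formulation. Read-out is % gallbladder emptying after dosing.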

[30] = Biliary clearance in Sprague-Dawley rat assessed as parent compound excretion into bile at 3 mg/kg, iv by HPLC/MS/MS analysis; type: ADME, organism-based; parameters: dose 3 mg/kg, route intravenous; settings: read-out: Activity

Row | Activity [4] | CLint scaled [5] | solubility kinetic [6] | Activity [9] | Activity [10] | SMILES | logD ([1]; read-out: logD) | IC50 [2] | EC50 [3] | IC50 [7] | EC50 [8] | Activity (Mus musculus [11]) | inhibition in vivo at 6 mg/kg (Rattus norvegicus [12]) | further results
1 | 72.3% | 39.5 mL/min/kg | 2.26 µM (≈ 1.35 µg/mL) | inactive | inactive | CC(C)N(Cc1ccccc1)C(=O)CN1C(=O)C(Cc2n[nH]c3ccccc23)c2nnc(-c3ccccc3)n2-c2ccccc21 (stereo unspecified) | 3.16 | 48.5 nM | 522 nM | 21 nM | 481 nM | 86.3% | 43% | –
2 | 53% | 199 mL/min/kg | 0.94 µM (≈ 0.559 µg/mL) | inactive | inactive | CC(C)N(Cc1ccccc1)C(=O)CN1C(=O)[C@@H](Cc2c[nH]c3ccccc23)c2nnc(-c3ccccc3)n2-c2ccccc21 [CE-326597] | – | – | – | – | – | – | – | logD [1]: 3.39; Activity (Mus musculus [13]): 91%; inhibition in vivo at 6 mg/kg (Rattus norvegicus [14]): 56%; Activity (Rattus norvegicus [15]): -56%; inhibition (INH) (Rattus norvegicus [16]): 2.4%; fCmax (Rattus norvegicus [17]): 0.98 nM; clearance [18]: 41.7 mL/min/kg; Vd [19]: 3.7 L/kg; AUC(0-t) [20]: 1190 ng·h/mL; AUC(0-t) [21]: 42.5 ng·h/mL; CL_biliary (Rattus norvegicus [22]): 0.0277 mL/min/kg; half-life [23]: 1.37 h; bioavailability [24]: 1%; Tmax (Rattus norvegicus [25]): 1.33 h; Cmax [26]: 14.6 ng/mL; inhibition (Rattus norvegicus [27]): Active; clearance [28]: 47 mL/min/kg

Row | SMILES | Activity [4] | CLint scaled [5] | solubility kinetic [6] | Activity [9] | Activity [10] | logD ([1]; read-out: logD) | IC50 [2] | EC50 [3] | IC50 [7] | EC50 [8] | Activity (Mus musculus [11]) | inhibition in vivo at 6 mg/kg (Rattus norvegicus [12]) | further results
3 | CC(C)N(C(=O)CN1C(=O)[C@H](NC(=O)Nc2cccc(C(=O)O)c2)C(=O)N(c2ccccc2)c2ccccc21)c1ccccc1 | 62.8% | < 8 mL/min/kg | 499 µM (≈ 302 µg/mL) | – | – | 1.09 | 131 nM | 283 nM | 52.6 nM | 63.8 nM | 82% | 52% | Activity (Mus musculus [29]): 91.4%; dose excreted [30]: 65%
